Compound activity as filed in PubChem BioAssay.
The full list was thinned out, with hits kept by preference.
PfG6PD inh: PfG6PD enzyme inhibitors, primary screen, biochemical, fluorescence intensity, uHTS | hit rate 0.78% among 350,000 | inhibition, % at 20 µM | PfGluPho enzyme, NADPH resazurin-diaphorase fluorescence | glucose-6-phosphate dehydrogenase-6-phosphogluconolactonase (Plasmodium falciparum 3D7);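 active means inhibition reaching at least a set limit at 20 µM in the primary screen, cut at about 59% in these data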;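 further: 0% = DMSO wells with substrate and 100% = DMSO wells lacking glucose-6-phosphate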
G6PDH counter: L. mesenteroides G6PDH inhibitors, counter-screen for G6PDH-coupled screening assays, biochemical, Leuconostoc mesenteroides enzyme; glucose-6-phosphate dehydrogenase [Leuconostoc mesenteroides]; Purified L. mesenteroides G6PDH, diaphorase/resazurin coupled fluorescence, 45 min; inhibition, % at 5 µM; hit rate 0.12% among 200,000; AID 1020, 2008
L major viab: Leishmania major promastigote growth inhibition, primary screen. Leishmania major promastigotes, resazurin fluorescence viability. inhibition, % at 10 µM. hit rate 9% among 200,000. AID 1063, 2008;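 further: promastigotes grown with compound for 44 hours at 28 °C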
Diaph inh CS: diaphorase inhibitors and chemical oxidizers, primary screen, counter-screen for diaphorase-coupled primary assays, biochemical, uHTS, resorufin fluorescence; inhibition, % at 20 µM; hit rate 0.69% among 190,000; diaphorase resazurin-to-resorufin fluorescence, NADH, 16 min; bacterial (C. kluyveri) enzyme, not human;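 active means primary screen inhibition at 20 µM above a set limit, cut at about 50% in these data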;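 further: plate controls were DMSO with full reaction for no effect and wells lacking NADH for full effect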
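Detection: fluorescence of resorufin formed from resazurin, Ex 544/Em 590 nm; test system: Clostridium kluyveri diaphorase enzyme; amount: 0.14 U/mL diaphorase, enzyme working solution; times: 16-min room-temperature incubation before reading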
Diaphorase act: compounds boosting diaphorase resazurin reduction – biochemical, uHTS, resorufin fluorescence, counter-screen for diaphorase-coupled primary assays, primary screen; Diaphorase/resazurin coupled assay, 16 min; active compounds read high; 1 = vehicle wells, 0 = NADH-free wells; activation factor at 20 µM; hit rate 0.005% among 190,000; AID 1229, 2008;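 active means diaphorase activity raised at least twofold by the compound at 20 µM; inactive means activation factor below 2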
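System – purified diaphorase enzyme from Clostridium kluyveri · Input – enzyme 0.07 U/mL final · Also added – final NADH 0.114 mM, resazurin 0.1 mM · Measured by – fluorescence of resorufin, 544 nm excitation, 590 nm emission · Timing – 16 min enzyme reaction, ambient temperature · Measure – resorufin increase flagging diaphorase activators or reducers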
Redox H2O2 prof: compounds producing H2O2 with reducing agent – biochemical, NIH compound library profiling, artefact control for MLSCN library redox annotation, primary screen. hit rate 0.03% among 200,000. DTT-dependent redox cycling H2O2, phenol red/HRP absorbance; 100% = 100 µM peroxide control, 0% = buffer. activation, % at 10 µM;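 active means activation of at least 50% relative to the plate's high and low controls in the primary single-dose screen; inactive means activation below 50%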;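 further: compound incubated with DTT at 0.8 mM final as the reducing agent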
* hit, by the source's call. Unless noted, no stated cut-off is given here; in the data, active means inhibition above about 50%; inactive means the rest.

Results for CCc1ccc2[nH]c3nc(N/N=C/c4ccc(O)cc4O)nnc3c2c1 ?
PfG6PD inh: -26

How did O=C(CN(Cc1ccc(F)cc1)C(=O)C1CSC(=O)C1)NC1CCCCC1 (stereo not given) do in these assays?
PfG6PD inh: -1; G6PDH counter: 6; L major viab: 98*; Diaph inh CS: 10; Diaphorase act: 0.9; Redox H2O2 prof: -4

How did O=C(COC(=O)c1ccc2[nH]c3c(c2c1)CCCC3)Nc1ccccc1 do in these assays?
PfG6PD inh: -6; G6PDH counter: -2; L major viab: 88*; Diaph inh CS: 11; Diaphorase act: 0.9

How did CC(=O)Nc1cccc(C(=O)/C=C/c2ccc(F)cc2)c1 do in these assays?
PfG6PD inh: 14; G6PDH counter: -5; L major viab: 100*; Diaph inh CS: 8; Diaphorase act: 0.9; Redox H2O2 prof: 0

Results for Cc1ccc(Nc2nc(N)c([N+](=O)[O-])c(N3CCOCC3)n2)cc1 ?
PfG6PD inh: 3; G6PDH counter: 9; L major viab: -1; Diaph inh CS: 7; Diaphorase act: 0.9; Redox H2O2 prof: 0

Results for CS(=O)(=O)N(CC(=O)NCc1ccccc1)Cc1ccc(Cl)cc1 ?
PfG6PD inh: -11; G6PDH counter: -5; L major viab: -3; Diaph inh CS: 8; Diaphorase act: 0.9; Redox H2O2 prof: 3

Results for CCC(CO)NCc1ccc(Br)cc1 (stereo not given) ?
PfG6PD inh: -18; G6PDH counter: 12; L major viab: 0; Diaph inh CS: -13; Diaphorase act: 1.1; Redox H2O2 prof: -1

How did CCNc1nnc(SCC(=O)NC2CCCCCC2)s1 do in these assays?
PfG6PD inh: 2

What do the screens show for `COc1cccc(OCCCN2CCN(S(=O)(=O)c3ccc(NC(C)=O)cc3)CC2)c1`?
PfG6PD inh: 7; G6PDH counter: 1; L major viab: 68*; Diaph inh CS: 0; Diaphorase act: 1; Redox H2O2 prof: 0

What do the screens show for `CCOC(=O)c1ccc(NC(=O)COc2ccccc2CNCCc2ccccc2)cc1`?
PfG6PD inh: -9; G6PDH counter: 5; L major viab: 101*; Diaph inh CS: -49; Diaphorase act: 1.5; Redox H2O2 prof: 0

How did COc1ccc(NC(=S)N(CCCN2CCOCC2)C(C)c2cc3ccccc3o2)cc1 (stereo not given) do in these assays?
PfG6PD inh: 0; G6PDH counter: 5; L major viab: 72*; Diaph inh CS: 23; Diaphorase act: 0.8; Redox H2O2 prof: -1

Results for CC1CCN(C(=O)CN(c2ccc(Cl)c(C(F)(F)F)c2)S(C)(=O)=O)CC1 ?
PfG6PD inh: -6; G6PDH counter: 3; L major viab: 69*; Diaph inh CS: 18; Diaphorase act: 0.8; Redox H2O2 prof: 0

What do the screens show for `O=[N+]([O-])c1cccc(/C=N/n2cnnc2)c1O`?
PfG6PD inh: 24; G6PDH counter: 2; L major viab: 68*; Diaph inh CS: 0; Diaphorase act: 1; Redox H2O2 prof: -1

Results for CC1=C(C(=O)OC2CCCCC2)C(c2ccco2)C2=C(CC(C)(C)CC2=O)N1 (stereo not given) ?
PfG6PD inh: 9; G6PDH counter: 5; L major viab: 59*; Diaph inh CS: 18; Diaphorase act: 0.8; Redox H2O2 prof: 2

What do the screens show for `COC(=O)Cc1ccc(NC(=S)NNC(=O)C2CC2)cc1`?
PfG6PD inh: -2

What do the screens show for `c1ccc2sc(NN=C3CCCCCC3)nc2c1`?
PfG6PD inh: 25; G6PDH counter: 15; L major viab: 63*; Diaph inh CS: 22; Diaphorase act: 0.8; Redox H2O2 prof: 0

How did CCN(CC)S(=O)(=O)c1ccc(N2CCOCC2)c(NC(=O)C2CC2)c1 do in these assays?
PfG6PD inh: 1

How did CC(C)CC1C(=O)N(Cc2cn(Cc3ccco3)nn2)CCS(=O)(=O)N1Cc1ccc(-c2ccc(Cl)cc2)cc1 (stereo not given) do in these assays?
PfG6PD inh: 52

Results for CCCN1CCN(C(=O)C2CCN(S(=O)(=O)c3ccc4c(c3)NC(=O)C(C)S4)CC2)CC1 (stereo not given) ?
PfG6PD inh: -2

What do the screens show for `O=C(NC1(C(=O)NC2CCCCC2)CCCCC1)c1ccc2c(c1)OCO2`?
PfG6PD inh: -1; G6PDH counter: 5; L major viab: 93*; Diaph inh CS: 4; Diaphorase act: 1; Redox H2O2 prof: -3

What do the screens show for `O=[N+]([O-])c1ccc(N2CCN(Cc3ccccc3)CC2)c(S(=O)(=O)N2CCOCC2)c1`?
PfG6PD inh: 0; G6PDH counter: 9; L major viab: 93*; Diaph inh CS: 0; Diaphorase act: 1; Redox H2O2 prof: -3

Results for COc1ccc2c(=O)c3c(=O)n(Cc4ccco4)c(-c4cc(OC)c(OC)c(OC)c4)nc3oc2c1 ?
PfG6PD inh: -21; G6PDH counter: 6; L major viab: 67*; Diaph inh CS: 8; Diaphorase act: 0.9; Redox H2O2 prof: 0

How did CCCCN(C)C1CCN(C(=S)Nc2cccc(SC)c2)CC1 do in these assays?
PfG6PD inh: 12; G6PDH counter: 4; L major viab: 90*; Diaph inh CS: 5; Diaphorase act: 0.9; Redox H2O2 prof: 1

How did C/C(N)=C(/C#N)C(=O)COC(=O)C(c1ccccc1)c1ccccc1 do in these assays?
PfG6PD inh: -2; G6PDH counter: -1; L major viab: 73*; Diaph inh CS: -9; Diaphorase act: 1.1; Redox H2O2 prof: -1

What do the screens show for `Cc1c(N=C2NC(=O)/C(=C/c3ccc(O)cc3)S2)c(=O)n(-c2ccccc2)n1C`?
PfG6PD inh: 0; G6PDH counter: -1; L major viab: -4; Diaph inh CS: 15; Diaphorase act: 0.9; Redox H2O2 prof: 0

Results for CC(=O)N1CCc2ccc(S(=O)(=O)N3CC(C)OC(C)C3)cc21 (stereo not given) ?
PfG6PD inh: -15; G6PDH counter: 14; L major viab: 3; Diaph inh CS: -10; Diaphorase act: 1.1; Redox H2O2 prof: 1
